# Source: PubChem BioAssay AID624165 (Southern Research Specialized Biocontainment Screening …, 2012)
# Activity calls are given as the source filed them.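 Rule for the calls: active = inhibition of 30% or more at any tested concentration; inactive = the rest.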
# Test system: Plasmodium falciparum M18 aspartyl aminopeptidase (PfM18AAP)
# Test: PFM18AAP inhibitors, dose response, selectivity assay for PFM1AAP inhibitor project, biochemical, QFRET, H-Glu-NHMec substrate, set 3 (AID 624165)
# Conditions: Recombinant PfM18AAP, H-Glu-NHMec fluorogenic cleavage; series mostly up to 100 µM; inhibition: at the top concentration
# How it was run: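 Benchmarks: no-enzyme background wells / Test system: purified recombinant PfM18AAP, M18 aspartyl aminopeptidase of Plasmodium falciparum / Quantity: enzyme 5 µg/mL / Schedule: enzyme reaction 90 min at room temperature / Repeats: each compound tested in triplicate / Compound dosing: 10-point twofold dilution series, 100 down to 0.2 µM / Detection: fluorescence, excitation 370 nm, emission 460 nm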
row,Compound,inhibition
1,O=C(NCc1ccc(F)cc1)C1CCN(S(=O)(=O)c2sccc2Br)CC1,4.56% (inactive)
2,O=C(Nc1ccc2c(c1)OCO2)C1CCN(S(=O)(=O)c2ccc(Br)cc2)CC1,-2.22% (inactive)
3,O=C(NCc1ccc2c(c1)OCO2)C1CCN(S(=O)(=O)c2ccc(Cl)s2)CC1,10.5% (inactive)
4,O=C(NCc1ccc(F)cc1)C1CCN(S(=O)(=O)c2ccc(Br)cc2)CC1,14.5% (inactive)
5,O=C(Nc1ccc2c(c1)OCO2)C1CCN(S(=O)(=O)c2sccc2Br)CC1,-1.28% (inactive)
6,O=C(NCc1cccc(F)c1)C1CCN(S(=O)(=O)c2cc(Br)c(Br)s2)CC1,2.39% (inactive)
7,O=C(NCc1ccc(F)cc1)C1CCN(S(=O)(=O)c2cc(Br)c(Br)s2)CC1,11.3% (inactive)
8,O=C(NCCc1ccc2c(c1)OCO2)C1CCN(S(=O)(=O)c2ccc(Br)cc2)CC1,0.75% (inactive)
9,O=C(Nc1ccc2c(c1)OCO2)C1CCN(S(=O)(=O)c2cc(Br)c(Br)s2)CC1,-0.06% (inactive)
10,O=C(NCc1ccccc1F)C1CCN(S(=O)(=O)c2sccc2Br)CC1,1.26% (inactive)
11,O=C(NCc1cccc(F)c1)C1CCN(S(=O)(=O)c2ccc(Cl)s2)CC1,11.8% (inactive)
12,O=C(NCc1ccccc1F)C1CCN(S(=O)(=O)c2ccc(Cl)s2)CC1,6.81% (inactive)
13,O=C(NCCc1ccc2c(c1)OCO2)C1CCN(S(=O)(=O)c2ccc(Br)s2)CC1,6.12% (inactive)
14,O=C(NCc1cccc(F)c1)C1CCN(S(=O)(=O)c2ccc(Br)s2)CC1,2.41% (inactive)
15,O=C(NCCc1ccc2c(c1)OCO2)C1CCN(S(=O)(=O)c2sccc2Br)CC1,5.41% (inactive)
16,O=C(NCc1cccc(F)c1)C1CCN(S(=O)(=O)c2sccc2Br)CC1,4.41% (inactive)
17,O=C(NCc1ccccc1F)C1CCN(S(=O)(=O)c2ccc(Br)cc2)CC1,1.27% (inactive)
18,O=C(Nc1ccc2c(c1)OCO2)C1CCN(S(=O)(=O)c2ccc(Cl)s2)CC1,2.63% (inactive)
19,O=C(NCCc1ccc2c(c1)OCO2)C1CCN(S(=O)(=O)c2cc(Br)c(Br)s2)CC1,6.44% (inactive)
20,O=C(NCc1ccccc1F)C1CCN(S(=O)(=O)c2ccc(Br)s2)CC1,5.87% (inactive)
21,O=C(NCc1cccc(F)c1)C1CCN(S(=O)(=O)c2ccc(Br)cc2)CC1,5.49% (inactive)
22,O=C(NCc1ccc(F)cc1)C1CCN(S(=O)(=O)c2ccc(Br)s2)CC1,2.15% (inactive)
23,O=C(NCc1ccc2c(c1)OCO2)C1CCN(S(=O)(=O)c2ccc(Br)s2)CC1,-8.16% (inactive)
24,O=C(NCCc1ccc2c(c1)OCO2)C1CCN(S(=O)(=O)c2ccc(Cl)s2)CC1,3.06% (inactive)
25,O=C(Nc1ccc2c(c1)OCO2)C1CCN(S(=O)(=O)c2ccc(Br)s2)CC1,1.63% (inactive)
26,O=C(NCc1ccc2c(c1)OCO2)C1CCN(S(=O)(=O)c2ccc(Br)cc2)CC1,3.21% (inactive)
27,O=C(NCc1ccc2c(c1)OCO2)C1CCN(S(=O)(=O)c2cc(Br)c(Br)s2)CC1,4.8% (inactive)
28,O=C(NCc1ccccc1F)C1CCN(S(=O)(=O)c2cc(Br)c(Br)s2)CC1,1.25% (inactive)
29,O=C(NCc1ccc2c(c1)OCO2)C1CCN(S(=O)(=O)c2sccc2Br)CC1,4.54% (inactive)
30,O=C(NCc1ccc(F)cc1)C1CCN(S(=O)(=O)c2ccc(Cl)s2)CC1,-10% (inactive)
